Measured values collected from several papers.
Each line is one published result; the experiments were not run side by side. In brackets after ≈: the same amount, converted by molar mass.
Organism: Salmonella enterica

| Structure (SMILES) | effect on | method | strain | time | pH | quantity | value |
| --- | --- | --- | --- | --- | --- | --- | --- |
| CO/N=C(\C(=O)N[C@@H]1C(=O)N2C(C(=O)O)=C(CSC(=O)c3ccco3)CS[C@H]12)c1csc(N)n1 | microbial growth | – | CHOLERAESUIS | 20 h | pH 7 | MIC | 1 µg/mL |
| CCCCCCCCCCCC(=O)OC[C@H]1O[C@@H](n2cc(C)c(=O)[nH]c2=O)C[C@@H]1OC(=O)c1ccc(C(C)(C)C)cc1 | microbial killing | broth dilution | TYPHI | – | – | MBC | 16 µg/mL (≈ 27.4 µM) |
| [H]/N=C(/N)N[C@H]1[C@H](O)[C@@H](O)[C@H](O[C@@H]2O[C@@H](C)[C@](O)(C=O)[C@H]2O[C@@H]2O[C@@H](CO)[C@H](O)[C@@H](O)[C@@H]2NC)[C@@H](N/C(N)=N\[H])[C@@H]1O | microbial growth | – | TYPHI | – | – | IC50 | 8.1 µM |
| O=C1NN=C(N=Cc2ccccc2O)C1=NNn1c(-c2ccccc2)nc2ccccc2c1=O | microbial growth | broth dilution | PARATYPHI | 24 h | – | MIC | 55.4 µM |
| CO[C@H]1/C=C/O[C@@]2(C)Oc3c(C)c(O)c4c(O)c(c(/C=N/N5CCN(C)CC5)c(O)c4c3C2=O)NC(=O)/C(C)=C\C=C\[C@H](C)[C@H](O)[C@@H](C)[C@@H](O)[C@@H](C)[C@H](OC(C)=O)[C@@H]1C | microbial growth | – | TYPHI | – | – | IC50 | 0.12 µM |
| COc1cc(Cc2cnc(N)nc2N)cc(OC)c1OC | microbial growth | – | CHOLERAESUIS | 20 h | pH 5.5 | MIC | 0.5 µg/mL |
| CCCCCCCCCCCC(=O)OC[C@H]1O[C@@H](n2cc(C)c(=O)[nH]c2=O)C[C@@H]1O | microbial killing | broth dilution | TYPHI | – | – | MBC | 8 µg/mL (≈ 18.8 µM) |
| CC1=NN(CNc2ccccc2)C(=O)C1=NNn1c(-c2ccccc2)nc2ccccc2c1=O | microbial growth | broth dilution | PARATYPHI | 24 h | – | MIC | 221 µM |
| CCn1cc(C(=O)O)c(=O)c2ccc(C)nc21 | microbial growth | – | CHOLERAESUIS | 20 h | pH 7.2 | MIC | 4 µg/mL |
| CC1=NN(CNc2c(O)c(S(=O)(=O)O)cc3ccccc23)C(=O)C1=NNn1c(-c2ccccc2)nc2ccccc2c1=O | microbial growth | broth dilution | PARATYPHI | 24 h | – | MIC | 83.7 µM |
| CO[C@H]1O[C@H](COC(c2ccccc2)(c2ccccc2)c2ccccc2)[C@@H](OC(=O)c2ccc(C(C)(C)C)cc2)[C@H](OC(=O)c2ccc(C(C)(C)C)cc2)[C@H]1OC(=O)c1ccc(C(C)(C)C)cc1 | microbial killing | broth dilution | TYPHI | – | – | MBC | 16 µg/mL (≈ 17.4 µM) |
